According to ChEMBL document CHEMBL4680186, “New azole antifungals with a fused triazinone scaffold” (Eur J Med Chem, 2020):
Activity calls are given as the source filed them. The calls are words filed in the database; no cut-off is given here.

Assays:
Rhizopus arrhizus [1] = experiment: Antifungal activity against Rhizopus oryzae RHPOR1 assessed as reduction in microbial growth after 24 hrs by broth microdilution method; type: functional
Procedure, shortened: (§1)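 CLSI M38 broth microdilution in RPMI 1640 buffered to pH 7.0 with MOPS. Drugs were diluted in DMSO then medium; final range 0.032-16 mg/L. Conidia or sporangiospores came from 7-day potato dextrose agar cultures; diluted (2×) inocula were 0.9×10^4–4.7×10^4 CFU/mL. Incubation at 35 °C, read at 48 h except Zygomycetes at 24 h. MIC read visually as lowest concentration preventing 100% growth; duplicate.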

Rhizopus arrhizus [2] = experiment: Antifungal activity against Rhizopus oryzae RHPOR2 assessed as reduction in microbial growth after 24 hrs by broth microdilution method; type: functional; procedure, shortened: as §1
Mucor circinelloides = experiment: Antifungal activity against Mucor circinelloides MURI1 assessed as reduction in microbial growth after 24 hrs by broth microdilution method; type: functional; procedure, shortened: as §1
Fusarium sp. = experiment: Antifungal activity against Fusarium sp. assessed as reduction in microbial growth […] by broth microdilution method; type: functional
Scedosporium apiospermum = experiment: Antifungal activity against Scedosporium apiospermum SCAP1 assessed as reduction in microbial growth […] by broth microdilution method; type: functional
Candida albicans [3] = experiment: Inhibition of sterol biosynthesis in Candida albicans CAAL93 assessed as ergosterol level at 10 ng/ml after 18 hrs by GC-MS analysis (reference value: 89.7%); type: functional; set-up: scale not given: the % may be the effect or the level left
Procedure, shortened: (§2)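 C. albicans CAAL93 blastospores were grown 18 h at 35 °C with stirring in 50 mL Sabouraud broth, with drug added before incubation. Cells were pelleted and saponified in ethanolic KOH at 80 °C for 60 min, and sterols extracted with hexane. Analysis by GC-MS (EI 70 eV, splitless injection at 250 °C, helium carrier); sterols identified by fragmentation pattern.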

Candida albicans [4] = experiment: Inhibition of sterol biosynthesis in Candida albicans CAAL93 assessed as 14alpha-methylfecosterol level at 10 ng/ml after 18 hrs by GC-MS analysis relative to control; type: functional; set-up: scale not given: the % may be the effect or the level left; procedure, shortened: as §2
Candida albicans [5] = experiment: Inhibition of sterol biosynthesis in Candida albicans CAAL93 assessed as ergostadienol level at 10 ng/ml after 18 hrs by GC-MS analysis (reference value: 1.6%); type: functional; set-up: scale not given: the % may be the effect or the level left; procedure, shortened: as §2
Candida albicans [6] = experiment: Inhibition of sterol biosynthesis in Candida albicans CAAL93 assessed as lanosterol level at 10 ng/ml after 18 hrs by GC-MS analysis (reference value: 1.6%); type: functional; set-up: scale not given: the % may be the effect or the level left; procedure, shortened: as §2
Candida albicans [7] = experiment: Inhibition of sterol biosynthesis in Candida albicans CAAL93 assessed as eburicol level at 10 ng/ml after 18 hrs by GC-MS analysis relative to control; type: functional; set-up: scale not given: the % may be the effect or the level left; procedure, shortened: as §2
Candida albicans [8] = experiment: Inhibition of sterol biosynthesis in Candida albicans CAAL93 assessed as other sterols level at 10 ng/ml after 18 hrs by GC-MS analysis (Rvb < 1%); type: functional; set-up: scale not given: the % may be the effect or the level left; procedure, shortened: as §2
Candida albicans [9] = experiment: Inhibition of sterol biosynthesis in Candida albicans CAAL93 assessed as zymosterol level at 1 ng/ml after 18 hrs by GC-MS analysis (reference value: 1.6%); type: functional; set-up: scale not given: the % may be the effect or the level left
Candida albicans [10] = experiment: Inhibition of sterol biosynthesis in Candida albicans CAAL93 assessed as ergosterol level at 1 ng/ml after 18 hrs by GC-MS analysis (reference value: 89.7%); type: functional; set-up: scale not given: the % may be the effect or the level left
Candida albicans [11] = experiment: Inhibition of sterol biosynthesis in Candida albicans CAAL93 assessed as fecosterol level at 1 ng/ml after 18 hrs by GC-MS analysis relative to control; type: functional; set-up: scale not given: the % may be the effect or the level left
Candida albicans [12] = experiment: Inhibition of sterol biosynthesis in Candida albicans CAAL93 assessed as ergostadienol level at 1 ng/ml after 18 hrs by GC-MS analysis (reference value: 1.6%); type: functional; set-up: scale not given: the % may be the effect or the level left
Candida albicans [13] = experiment: Inhibition of sterol biosynthesis in Candida albicans CAAL93 assessed as episterol level at 1 ng/ml after 18 hrs by GC-MS analysis (reference value: 2%); type: functional; set-up: scale not given: the % may be the effect or the level left
Candida albicans [14] = experiment: Inhibition of sterol biosynthesis in Candida albicans CAAL93 assessed as lanosterol level at 1 ng/ml after 18 hrs by GC-MS analysis (reference value: 1.6%); type: functional; set-up: scale not given: the % may be the effect or the level left
Candida albicans [15] = experiment: Inhibition of sterol biosynthesis in Candida albicans CAAL93 assessed as eburicol level at 1 ng/ml after 18 hrs by GC-MS analysis relative to control; type: functional; set-up: scale not given: the % may be the effect or the level left
Candida albicans [16] = experiment: Inhibition of sterol biosynthesis in Candida albicans CAAL93 assessed as other sterols level at 1 ng/ml after 18 hrs by GC-MS analysis (Rvb < 1%); type: functional; set-up: scale not given: the % may be the effect or the level left
Candida albicans [17] = experiment: Inhibition of ergosterol biosynthesis in Candida albicans CAAL93 at 1 ng/ml after 18 hrs by GC-MS analysis relative to control; type: functional
Candida albicans [18] = experiment: Inhibition of ergosterol biosynthesis in Candida albicans CAAL93 at 10 ng/ml after 18 hrs by GC-MS analysis relative to control; type: functional
Candida albicans [19] = experiment: Inhibition of ergosterol biosynthesis in Candida albicans CAAL93 after 18 hrs by GC-MS analysis; type: functional; settings: dose 1-10 ng/ml
[20] = Toxicity in CRL:WI rat assessed as mortality at 300 mg/kg, po up to 14 days; type: organism-based; settings: in vivo, 336 h, time <=14 day
Procedure, shortened: (§3)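 Acute oral toxicity in rats: single gavage dose of 300 mg/kg bw (two groups). Behaviour, body weight change, toxicity signs and mortality were recorded at 30 min, 1, 2, 4 and 6 h after dosing, then daily for 14 days.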

[21] = Toxicity in CRL:WI rat assessed as hunched back at 300 mg/kg, po up to 14 days; type: organism-based; settings: in vivo, 336 h, time <=14 day; procedure, shortened: as §3
[22] = Toxicity in CRL:WI rat assessed as behavioral changes at 300 mg/kg, po up to 14 days; type: organism-based; settings: in vivo, 336 h, time <=14 day; procedure, shortened: as §3
[23] = Toxicity in CRL:WI rat assessed as weight gain at 300 mg/kg, po up to 14 days; type: organism-based; settings: in vivo, 336 h, time <=14 day; procedure, shortened: as §3
Candida albicans [24] = experiment: Antifungal activity against Candida albicans CAAL93 infected in Swiss mouse assessed as survival at 10 mg/kg, po after 14 days relative to control; type: functional; settings: 336 h, time 14 day
Procedure, shortened: (§4)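 Swiss mice (~25 g) immunosuppressed with prednisolone 30 mg/kg s.c. one day before challenge; day 0 i.v. infection with C. albicans blastoconidia (5.10⁶ yeast/mL, 100 µL). Oral dosing 1 h post-infection, once daily for 5 days, 10 mg/kg (CAAL93) or 15 mg/kg (DSY292), vehicle 40% DMSO/25% Tween80/35% olive oil. Mice given 50% grapefruit juice ad libitum. Survival followed 14 days (log-rank Mantel-Cox).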

Candida albicans [25] = experiment: Antifungal activity against Candida albicans CAAL93 infected in Swiss mouse assessed as reduction in kidney fungal burden at 10 mg/kg, po after 14 days; type: functional, organism-based; settings: time 14.0 day
Candida albicans [26] = experiment: Antifungal activity against Candida albicans DSY292 harboring Erg1l G464S/R467K/Y132 mutant infected in Swiss mouse assessed as survival at 15 mg/kg, po after 10 days; type: functional, organism-based; settings: time 10.0 day; procedure, shortened: as §4
Candida albicans [27] = experiment: Antifungal activity against Candida albicans DSY292 harboring Erg1l G464S/R467K/Y132 infected in Swiss mouse assessed as reduction in kidney fungal burden at 10 mg/kg, po after 14 days; type: functional, organism-based; settings: time 14.0 day
[28] = system: Pichia kudriavzevii (Candida krusei); experiment: Antifungal activity against fluconazole-resistant Candida krusei CAKR7 assessed as reduction in microbial growth after 24 hrs by resazurin staining based spectrofluorometric method; settings: CAKR7, 24 h
[29] = system: Pichia kudriavzevii (Candida krusei); experiment: Antifungal activity against fluconazole-resistant Candida krusei CAKR8 assessed as reduction in microbial growth after 24 hrs by resazurin staining based spectrofluorometric method; settings: CAKR8, 24 h

COc1ccc(-c2cc3cnn([C@H](C)[C@](O)(Cn4cncn4)c4ccc(F)cc4F)c(=O)n3c2)cc1
MIC (Rhizopus arrhizus [1]): 0.0625 µg/mL | MIC (Rhizopus arrhizus [2]): 0.094 µg/mL | MIC (Mucor circinelloides): 0.19 µg/mL | MIC (Fusarium sp.): > 16 µg/mL | MIC (Scedosporium apiospermum): 3 µg/mL | Activity (Candida albicans [3]): 42% | Activity (Candida albicans [4]): 3.6% | Activity (Candida albicans [5]): 1.1% | Activity (Candida albicans [6]): 25.2% | Activity (Candida albicans [7]): 23.1% | Activity (Candida albicans [8]): 5% | Activity (Candida albicans [9]): 3.3% | Activity (Candida albicans [10]): 61% | Activity (Candida albicans [11]): 3.2% | Activity (Candida albicans [12]): 3.7% | Activity (Candida albicans [13]): 11% | Activity (Candida albicans [14]): 7.7% | Activity (Candida albicans [15]): 1.8% | Activity (Candida albicans [16]): 8.3% | inhibition (Candida albicans [17]): 32% | inhibition (Candida albicans [18]): 53% | inhibition (Candida albicans [19]): Dose-dependent effect | Activity [20]: Non-Toxic | Activity [21]: Toxic | Activity [22]: Toxic | Activity [23]: Non-Toxic | survival at 10 mg/kg (Candida albicans [24]): 100% | Activity (Candida albicans [25]): Active | Survival (Candida albicans [26]): Active | Activity (Candida albicans [27]): Active | MIC [28]: 0.062 µg/mL | MIC [29]: 0.081 µg/mL
